High-throughput results: PubChem BioAssay, several laboratories
NTR1 ag – agonists of human NTR1, primary screen, imaging, U2OS cells, beta-arrestin-GFP, high content; Neurotensin receptor type 1 (Homo sapiens), P30989; NTR1-U2OS beta-arrestin-GFP spot imaging, agonist mode; activation, % at 20 µM; actives 0.17% (n = 330,000); AID 493036, 2011;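 active = activation at or above 40% of the spot to cytoplasm intensity ratio, with at least 20 cells analyzed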;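 note: 0% = DMSO without peptide and 100% = 100 nM NTR1 peptide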
MC4R barr agon – MC4R agonists recruiting beta-arrestin, primary screen, cell-based, luminescence, agonist arm of biased-ligand search; Melanocortin receptor 4 (Homo sapiens), P32245; U2OS MC4R beta-arrestin complementation; percent of melanotan II response, DMSO zero; activation, % at 8.9 µM; actives 0.98% (n = 360,000); AID 540308, 2011;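 active = activation above a per-plate cutoff, the mean activation of sample wells on that plate plus 3 SD, cut at about 8% in these data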
aDG glyco up – activators of alpha-DG glycosylation, primary screen, uHTS, Pro5-aDG cells, AlphaScreen. alpha-DG glycosylation AlphaScreen (IIH6); 0% Pro5, 100% B10-LARGE cell signal. activation, % at 10 µM. actives 0.22% (n = 360,000);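 active = activation of at least 8% versus controls, or a plate z-score of at least 8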;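 note: Pro5 are CHO cells carrying HIG-tagged alpha-DG that lacks glycosylation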
MC4R antagonist – MC4R antagonists of cAMP signaling, primary screen, cell-based, TR-FRET, antagonist arm of biased-ligand search. Melanocortin receptor 4 (Homo sapiens), P32245. MC4R-expressing cells, MTII-stimulated cAMP, LANCE TR-FRET. inhibition, % at 6.5 µM. actives 0.48% (n = 360,000). AID 540295, 2011;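 active = inhibition above its plate's cutoff, the mean of tested wells on that plate plus 3 SD, cut at about 29% in these data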;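 note: 0% = Melanotan II alone and 100% = Melanotan II plus saturating MCL0020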
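System: U2OS cells stably expressing human melanocortin 4 receptor (MC4R). Reagent: Melanotan II challenge after compound preincubation. Doses: 6.5 µM. Times: 30-min compound, 1-h challenge, 1-h detection, room temperature. Measured by: TR-FRET with Eu-cAMP and labeled anti-cAMP, 671 nm. Replicates: singlicate.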
TbMetRS inhib – T. brucei MetRS inhibitors, primary screen, biochemical, luminescence; purified T. brucei MetRS, ATP depletion, Kinase-Glo luminescence; inhibition, % at 11.9 µM; actives 0.4% (n = 360,000); methionyl-tRNA synthetase (Trypanosoma brucei brucei);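 active = inhibition above a per-plate cutoff of the control wells' mean inhibition plus 3 SD, cut at about 5.5% in these data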;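 note: 0% = DMSO wells median and 100% = median of wells with control inhibitor compound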
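assay system = parasite MetRS enzyme | timing = 15 min preincubation, 2 h reaction, all 25 °C | evaluation = percent inhibition relative to median high and low control wells | medium = HEPES buffer containing pyrophosphatase, BSA, spermine, DTT | compound = single dose, 11.9 µM final nominal, 0.9% final DMSO | detection = Kinase-Glo luminescence, ATP depletion format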
TAG inh – inhibitors of triacylglycerol accumulation, primary screen, cell-based, uHTS, fluorescence, H9c2; H9c2 cells, Nile Red lipid (TAG) fluorescence; cells loaded with 200 µM oleic acid; inhibition, % at 12.5 µM; actives 0.66% (n = 230,000);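 active = pattern-corrected inhibition of lipid staining of at least 50% with the nuclear-stain viability signal not falling by more than 50%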;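 note: 0% = DMSO wells and 100% = triacsin C control wells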
NTR1 ag conf – NTR1 agonists, single-dose retest, confirmation, imaging, U2OS cells, beta-arrestin-GFP, single concentration; AID 504550, 2011; shares compounds with NTR1 ag; actives 38% (n = 480); NTR1-U2OS beta-arrestin-GFP translocation imaging; activation, % at 20 µM;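 active = mean activation at 20 µM of at least 40%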;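 note: 0% = DMSO without peptide and 100% = 100 nM NTR1 peptide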
U2OS cAMP counter – nonselective cAMP signaling inhibitors, parental cells, counter-screen for MC4R biased antagonist project, cell-based, TR-FRET, U2OS, forskolin, triplicate. AID 602193, 2012. actives 26% (n = 1,600). shares compounds with MC4R antagonist. LANCE TR-FRET. inhibition, % at 6.5 µM;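 active = mean inhibition over triplicates above the low-control well mean plus 3 SD, set per campaign, cut at about 13% in these data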;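 note: signal is single emission at 671 nm which falls as cellular cAMP rises; 0% = forskolin-stimulated wells and 100% = buffer without forskolin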
MC4R antag conf – MC4R cAMP antagonists, retest, confirmation, cell-based, TR-FRET; MC4R-expressing cells, MTII-stimulated cAMP; AID 602195, 2012; shares compounds with MC4R antagonist; actives 27% (n = 1,600); inhibition, % at 6.5 µM; in the data active = inhibition above about 29%;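 note: 0% = agonist stimulated wells alone and 100% = agonist stimulated wells plus saturating reference antagonist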
MC4R barr ag – MC4R beta-arrestin agonists, retest, confirmation, cell-based, luminescence, U2OS; shares compounds with MC4R barr agon; U2OS MC4R beta-arrestin recruitment; scaled DMSO 0%, Melanotan II 100%; activation, % at 8.9 µM; actives 31% (n = 2,400);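 active = mean activation across replicates above the hit cutoff set in the earlier primary screen, cut at about 8% in these data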
MOR DOR agonist – agonists of MOR-DOR heterodimerization, counter-screen for MC4R biased agonist project, cell-based, luminescence; shares compounds with MC4R barr agon; U2OS PathHunter beta-arrestin, beta-gal luminescence; percent of deltorphin B response, DMSO zero; activation, % at 9.2 µM; actives 5.8% (n = 2,400);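 active = mean activation across replicates exceeds the hit threshold derived in the earlier primary screen, cut at about 18% in these data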;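 note: 100% = deltorphin B at 0.9 µM final and 0% = DMSO alone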
Target sequence (P35372 whole entry, looked up): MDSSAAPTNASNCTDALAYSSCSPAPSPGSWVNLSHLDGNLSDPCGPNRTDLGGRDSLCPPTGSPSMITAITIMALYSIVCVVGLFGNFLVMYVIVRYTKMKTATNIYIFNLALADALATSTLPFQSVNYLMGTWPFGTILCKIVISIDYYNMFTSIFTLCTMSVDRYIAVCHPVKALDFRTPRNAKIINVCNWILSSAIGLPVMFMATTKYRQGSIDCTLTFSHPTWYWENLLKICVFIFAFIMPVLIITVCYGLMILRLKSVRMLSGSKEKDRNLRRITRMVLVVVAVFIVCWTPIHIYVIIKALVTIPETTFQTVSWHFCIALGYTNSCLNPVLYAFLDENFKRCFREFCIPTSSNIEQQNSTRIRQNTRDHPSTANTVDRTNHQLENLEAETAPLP
Target sequence (P41143 whole entry, looked up): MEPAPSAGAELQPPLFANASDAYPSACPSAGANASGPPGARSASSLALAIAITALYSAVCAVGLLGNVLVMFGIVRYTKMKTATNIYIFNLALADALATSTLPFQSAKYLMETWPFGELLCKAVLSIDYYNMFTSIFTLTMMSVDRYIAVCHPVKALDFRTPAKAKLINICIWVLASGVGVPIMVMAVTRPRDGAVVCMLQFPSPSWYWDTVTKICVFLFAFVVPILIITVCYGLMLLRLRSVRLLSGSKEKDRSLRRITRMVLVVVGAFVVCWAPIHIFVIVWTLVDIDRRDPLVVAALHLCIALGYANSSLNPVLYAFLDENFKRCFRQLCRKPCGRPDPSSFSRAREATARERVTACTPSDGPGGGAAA
* marks the source's active call; other numbers are inactive results; · = no result shown. Only some compounds are listed: those with a hit (about 2.4% of all), similar ones and a draw of the others.

SMILES	NTR1 ag	MC4R barr agon	aDG glyco up	MC4R antagonist	TbMetRS inhib	TAG inh	NTR1 ag conf	MC4R barr ag	MOR DOR agonist	others
O=C(NCCc1ccccc1)C(c1cccs1)N(C(=O)CCl)c1ccc(Cl)cc1 (centres undefined)	69.7*	34.5*	-0.3	30.5*	-1.2	·	61.2*	·	·	U2OS cAMP counter=-33.7;MC4R antag conf=30.8*
CC1CCN(CCCNC(=O)c2ccc3c(=O)n(Cc4ccc(Cl)cc4)c(=S)[nH]c3c2)CC1	52.2*	12.5*	0.4	4.0	1.7	19.2	56.7*	9.9*	8.5
O=C(c1ccc(Br)cc1)C(CN1CCOCC1)c1ccccc1 (centres undefined)	59.7*	1.5	0.1	41.0*	0.5	·	71.0*	·	·	U2OS cAMP counter=8.6;MC4R antag conf=22.0
Cc1cc(C)c(NC(=O)C2C(=O)Nc3ccccc3C(=O)N2C(C)(C)C)c(C)c1 (centres undefined)	·	·	0.2	·	0.2	·	·	·	·
Cc1cccc(C(=O)Oc2ccc(/C=N/NC(=O)c3ccc(O)cc3)cc2)c1	53.0*	16.3*	0.0	0.4	0.0	7.9	13.9	5.6	3.4
CCOC(=O)[C@]12CCCC=C1N(CCC1=CCCCC1)C(=O)[C@H](CC(=O)N1CCN(C(=O)C3CC3)CC1)C2	·	·	-0.2	·	0.1	·	·	·	·
COC(=O)CN1C(=S)N(c2ccc(F)cc2)C(=O)C1CC(=O)Nc1ccc(F)cc1 (centres undefined)	2.1	1.1	0.0	2.4	0.7	4.6	·	·	·
Nc1c(C(=O)Nc2ccc(S(=O)(=O)N3CCCC3)cc2)sc2nc3ccc(OC(F)(F)F)cc3cc12	87.2*	14.3*	-0.6	16.4	-0.2	·	21.8	12.5*	14.0
COc1cc(CN2CCC(Cc3ccccc3)CC2)cc([N+](=O)[O-])c1O	-0.8	-0.3	0.0	-1.3	-0.4	-1.9	·	·	·
Cc1ccccc1NC(=O)Cc1nc(COC(=O)c2cc(Cl)ccc2O)cs1	3.4	3.4	0.4	12.9	0.0	-15.2	·	·	·
CCOC(=O)c1cc(-c2csc(Nc3ccccc3Cl)n2)on1	3.2	0.0	-0.2	27.6	-0.3	-14.0	·	·	·
Nc1ccccc1C#CC(=O)c1ccccc1	71.2*	-1.4	-0.5	54.0*	-0.6	·	82.7*	·	·	U2OS cAMP counter=25.9*;MC4R antag conf=52.1*
COc1ccc(C(O)c2nc(-c3ccncc3)cs2)cc1 (centres undefined)	·	-2.2	3.4	1.7	-0.2	-23.9	·	·	·
Cc1ccc2nc(-c3ccc(NC(=O)C(C)Sc4nncs4)cc3)sc2c1 (centres undefined)	48.6*	3.3	0.8	43.1*	0.0	16.0	32.1	·	·	U2OS cAMP counter=1.9;MC4R antag conf=18.3
Cc1c(CN2CCC(CO)(CCOc3ccccc3)CC2)[nH]c2c(Cl)cccc12	66.8*	22.0*	-0.2	4.9	-0.3	34.6	34.3	19.4*	17.4
Oc1ccc(/C=N/N=C/c2ccc(O)c(O)c2)cc1O	1.6	-0.8	-0.1	-0.7	0.2	25.7	·	·	·
COC(=O)/C(=C\c1ccc(O)cc1)c1nc2ccccc2[nH]1	3.9	-2.0	-0.1	0.8	0.2	0.1	·	·	·
O=C(CC1c2ccccc2C=C(c2ccsc2)N1c1ccc(-c2cccnc2)cc1)C1CC1 (centres undefined)	·	·	0.5	·	-0.2	·	·	·	·
Cc1ccc2ccccc2c1C(O)c1ncc(-c2cccc(F)c2)[nH]1 (centres undefined)	·	-1.4	-0.1	4.0	-0.2	6.3	·	·	·
NC(=S)N/N=C/c1ccccc1OCCSc1ccc(Cl)cc1	43.0*	11.1*	2.6	-13.2	0.4	·	26.6	1.2	5.7
C/C(CCc1oc2ccccc2c1-c1ccc(C)o1)=N/O	4.0	0.6	-0.1	-2.1	-0.4	-17.1	·	·	·
CCCCNC(=O)c1nc(C2CCNCC2)oc1-c1cccc(C(F)(F)F)c1	·	·	0.4	·	-0.1	·	·	·	·
CC(C)c1ccc(/C=N/NC(=O)CN(c2cccc(Cl)c2Cl)S(C)(=O)=O)cc1	48.1*	22.1*	1.6	-0.4	-1.4	-1.9	39.6	6.0	7.7
Cc1ccc(Cl)cc1-c1cc(C(=O)NCC2CCCCC2)[nH]n1	·	2.7	0.0	8.9	-0.1	7.6	·	·	·
CC(C)(C)OC(=O)[C@H](Cc1ccccc1)NC(=O)c1nc[nH]c1C(=O)NC1CCN(C(=O)OC(C)(C)C)CC1	44.9*	4.9	0.7	37.2*	-0.2	·	28.2	·	·	U2OS cAMP counter=7.3;MC4R antag conf=4.9
CCCOc1ccc(C(=O)c2ccccc2C(=O)OC2CCOC2=O)cc1OCCC (centres undefined)	44.5*	-1.3	0.1	30.5*	-0.2	8.7	46.5*	·	·	U2OS cAMP counter=12.4;MC4R antag conf=25.4
CCCCNc1c(-c2ccc(OC)c(Sc3ccc(OC)cc3)c2)nc2ccccn12	55.8*	5.5	-0.3	46.2*	-0.1	-31.7	71.0*	·	·	U2OS cAMP counter=6.8;MC4R antag conf=28.0
CCCCCCCCCn1c2c(c(=N)c3c1CCC3)CCCC2	71.8*	13.4*	0.3	-1.3	0.7	·	79.1*	6.2	6.8
COc1cc(O)c(CC=C(C)C)c(O)c1C(=O)CCc1ccc(O)cc1	55.4*	36.1*	0.2	-3.9	-0.2	·	27.9	32.1*	5.5
CCCCCCc1cc2cc(C(=O)OCC)c(=O)oc2cc1O	18.1	1.3	0.6	0.5	-0.9	0.6	·	·	·
